Bioassay records (PubChem)
A selection: hits, their analogues and other compounds. The true share with any hit is near 2.9%.
CAL PDZ FP-1: human CAL PDZ-peptide interaction inhibition | purified CAL PDZ, TMR-peptide fluorescence polarization, 1 h | inhibition, % at 20 µM | 0.02% of 330,000 active | AID 504414;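 active = highest replicate inhibition of at least 40%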
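Assay system – tagged CAL PDZ protein CerCALP, purified · Timing – 1 h at RT · Compound – single point, 20 µM · Measured by – fluorescence polarization from S- and P-plane intensities, G-factor corrected · Evaluation – inhibition from polarization loss · Probe or stimulus – TMR reporter peptide T*-PRC34 · Buffer or medium – pH 7.4 phosphate-saline buffer, reducing agent, detergent, IgG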
S100A4 inh HTS: S100A4-myosin IIA interaction inhibition. AID 652163. S100A4/TAMRA-MyoIIA peptide fluorescence polarization. 0.14% of 360,000 active. inhibition, % at 10.7 µM;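 active = mean inhibition of at least 70% across replicates, with every replicate also reaching that level; inconclusive = mean inhibition reaches 70% but some replicates fall short; inactive = mean inhibition below 70%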
Target sequence (P26447 whole entry, looked up): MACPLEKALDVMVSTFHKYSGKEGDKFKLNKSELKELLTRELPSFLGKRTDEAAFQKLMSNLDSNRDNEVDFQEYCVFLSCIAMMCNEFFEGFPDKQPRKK
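Assay system: human S100A4 monomer with TAMRA-labelled myosin IIA peptide / Buffer or medium: Calcium-containing HEPES buffer, pH 7.2 / Reagent: TAMRA-labelled myosin IIA heavy-chain peptide probe, 5 nM / Compound: one dose per compound / Timing: polarization read 5 min after assay mix addition, stable 5–60 min / Benchmarks: neutral control DMSO, positive control TFP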
CAL PDZ FP-2: blocks peptide binding to the human CAL PDZ domain; Q9HD26; purified CAL PDZ, TMR-peptide fluorescence polarization, 1 h; inhibition, % at 24.9 µM; 0.92% of 300,000 active; AID 602252;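 active = mean inhibition of at least 30% with at least half of replicates also reaching 30%; inconclusive = no clear call, values can overlap the other calls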
ERAP1 HTS inh: inhibitors of human ERAP1 aminopeptidase; inhibition, % at 10.7 µM; 0.15% of 340,000 active; AID 652197; Q9NZ08; recombinant ERAP1, Leu-AMC fluorescence, 60 min;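 active = mean replicate inhibition of at least 30%, or all replicates individually reaching that 30% level; inactive = mean below 30% and not every replicate reaching it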
SIRT5 inh: sirtuin-5 (human) deacylase inhibition. inhibition, % at 15 µM. 1.1% of 330,000 active. Q9NXA8. Purified SirT5, succinyl-peptide AMC, trypsin-coupled fluorescence. AID 652115; in the data active = inhibition above about 15%; inconclusive = no clear call, values can overlap the other calls
Target sequence (Q9NXA8 whole entry, looked up): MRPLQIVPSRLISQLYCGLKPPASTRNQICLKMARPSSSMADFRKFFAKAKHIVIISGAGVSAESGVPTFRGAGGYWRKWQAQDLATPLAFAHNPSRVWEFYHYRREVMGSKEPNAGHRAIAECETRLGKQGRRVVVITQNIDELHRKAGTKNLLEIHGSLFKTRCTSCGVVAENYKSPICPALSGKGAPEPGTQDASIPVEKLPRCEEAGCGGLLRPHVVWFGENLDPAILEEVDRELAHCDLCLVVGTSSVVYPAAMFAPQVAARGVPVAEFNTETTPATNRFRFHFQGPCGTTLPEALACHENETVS
DENV2 CPE rescue: DENV2-induced cell death inhibition | DENV2-infected cells, cytopathic effect rescue, plate reader | CPE inhibition, % at 9.99 µM | AID 651640 | 1.7% of 350,000 active; in the data active = CPE inhibition above about 20%, passing the limit was not always enough; inconclusive = no clear call, values can overlap the other calls; tested in BHK-21 cells
A number is an active result.

Screening CCCc1ccc(-c2cc(NC(=O)CSc3nnc(N)s3)n(-c3ccccc3)n2)cc1 returned CAL PDZ FP-1 inactive, S100A4 inh HTS inactive, CAL PDZ FP-2 inactive, ERAP1 HTS inh inactive, SIRT5 inh 20 and DENV2 CPE rescue inactive.
`COc1ccc(-c2ccc([C@@H]3[C@@H](C#N)N(C(=O)c4cccnc4)[C@H]3CO)cc2)cc1` gave S100A4 inh HTS inactive, ERAP1 HTS inh inactive, SIRT5 inh inactive and DENV2 CPE rescue inactive.
For O=C(Cn1cnc2cc([N+](=O)[O-])ccc2c1=O)NCCc1ccc(F)cc1 the results were CAL PDZ FP-1 inactive, S100A4 inh HTS inactive, CAL PDZ FP-2 inactive, ERAP1 HTS inh inactive and SIRT5 inh inactive.
Screening CCN(CC)S(=O)(=O)c1ccc(N2CCOCC2)c(NS(=O)(=O)c2ccc(C)c(C)c2)c1 returned CAL PDZ FP-1 inactive and CAL PDZ FP-2 89.
For CC(C)C#Cc1ccc2c(c1)O[C@H](CN(C)C(=O)c1cccc(F)c1)[C@@H](C)CN([C@@H](C)CO)S2(=O)=O the results were S100A4 inh HTS inactive, ERAP1 HTS inh inactive, SIRT5 inh inactive and DENV2 CPE rescue inactive.
Screening C[C@@H]1CN([C@H](C)CO)C(=O)c2cc(NC(=O)Nc3ccc(C(F)(F)F)cc3)ccc2O[C@@H](C)CCCCO[C@H]1CN(C)Cc1ccc(C(=O)O)cc1 returned S100A4 inh HTS inactive, ERAP1 HTS inh inactive, SIRT5 inh inactive and DENV2 CPE rescue inactive.
For C[C@@H]1CN([C@H](C)CO)C(=O)Cc2cc(NC(=O)Cc3cn(C)c4ccccc34)ccc2O[C@H]1CN(C)C(=O)Nc1ccc2c(c1)OCO2 the results were S100A4 inh HTS inactive, ERAP1 HTS inh inactive, SIRT5 inh inactive and DENV2 CPE rescue inactive.
For C[C@@H]1CN([C@H](C)CO)S(=O)(=O)c2ccc(-c3ccc(C(=O)N(C)C)cc3)cc2O[C@@H]1CN(C)C(=O)C1CCC1 the results were S100A4 inh HTS inactive, ERAP1 HTS inh inactive, SIRT5 inh inactive and DENV2 CPE rescue inactive.
`Cc1c(Cl)cccc1NC(=O)CC1Oc2ccccc2NC1=O` (centres undefined) gave CAL PDZ FP-1 inactive, S100A4 inh HTS inactive, CAL PDZ FP-2 inactive, ERAP1 HTS inh inactive, SIRT5 inh inactive and DENV2 CPE rescue 35.
`Cc1cn([C@H]2C[C@H](O)[C@@H](CNCc3ccc(C#CCCO)cc3)O2)c(=O)[nH]c1=O` gave S100A4 inh HTS inactive, ERAP1 HTS inh inactive and DENV2 CPE rescue inactive.
Screening Cc1ccc(S(=O)(=O)N(C)C[C@H]2Oc3c(NC(=O)C4CC4)cccc3C(=O)N([C@H](C)CO)C[C@H]2C)cc1 returned S100A4 inh HTS inactive, ERAP1 HTS inh inactive, SIRT5 inh inactive and DENV2 CPE rescue inactive.
For O=C1/C(=C\c2cc([N+](=O)[O-])ccc2O)SC(=S)N1Cc1ccc(Cl)cc1 the results were CAL PDZ FP-1 inactive, S100A4 inh HTS inactive, CAL PDZ FP-2 inactive, ERAP1 HTS inh inactive, SIRT5 inh 16 and DENV2 CPE rescue inconclusive.
Cc1ccccc1S(=O)(=O)N1CC[C@@H]2[C@H]1c1cc(-c3ccc(C#N)cc3)ccc1N[C@@H]2CO was read as S100A4 inh HTS inactive, ERAP1 HTS inh inactive, SIRT5 inh inactive and DENV2 CPE rescue 77.
COc1n[nH]c(C(=O)Nc2nc3ccccc3s2)c1[N+](=O)[O-] was read as CAL PDZ FP-1 inactive, S100A4 inh HTS inactive, CAL PDZ FP-2 65.6, ERAP1 HTS inh inactive, SIRT5 inh inactive and DENV2 CPE rescue inactive.
`O=C(O)C[C@@H]1C[C@@H]2c3cc(NC(=O)C4CCOCC4)ccc3O[C@@H]2[C@H](CO)O1` gave S100A4 inh HTS inactive, ERAP1 HTS inh inactive, SIRT5 inh inactive and DENV2 CPE rescue 28.
For COc1ccccc1S(=O)(=O)N1CC[C@@H]2[C@H]1c1cc(-c3ccccc3F)ccc1N(C)[C@H]2CO the results were DENV2 CPE rescue inactive.
`C[C@H](CO)N1C[C@H](C)[C@H](CN(C)Cc2ccncc2)Oc2c(NC(=O)Nc3ccc(F)cc3)cccc2C1=O` gave S100A4 inh HTS inactive, ERAP1 HTS inh inactive, SIRT5 inh inactive and DENV2 CPE rescue inactive.
`COc1ccc(-c2ccc([C@@H]3[C@@H](C#N)N(C(=O)C4CCC4)[C@H]3CO)cc2)cc1` gave S100A4 inh HTS inactive, ERAP1 HTS inh inactive, SIRT5 inh inactive and DENV2 CPE rescue 72.
For N#C[C@H]1[C@@H](c2ccccc2C2=CCCC2)[C@@H](CO)N1C(=O)c1cccc(F)c1 the results were S100A4 inh HTS inactive, ERAP1 HTS inh inactive, SIRT5 inh inactive and DENV2 CPE rescue 71.
Screening COc1ccc(NC(=O)N(C)C[C@@H]2Oc3ccc(NC(=O)c4ccncc4)cc3CC(=O)N([C@H](C)CO)C[C@@H]2C)cc1 returned S100A4 inh HTS inactive, ERAP1 HTS inh inactive, SIRT5 inh inactive and DENV2 CPE rescue 44.0.
C=CCNC(=O)COC(=O)COc1ccc(Cl)cc1C was read as S100A4 inh HTS inactive, CAL PDZ FP-2 inactive, ERAP1 HTS inh inactive and SIRT5 inh 17.
COc1cccc(NC(=O)C[C@@H]2CC[C@@H]3[C@@H](COc4ccc(NC(=O)C5CCOCC5)cc4C(=O)N3C)O2)c1 was read as S100A4 inh HTS inactive, ERAP1 HTS inh inactive, SIRT5 inh inactive and DENV2 CPE rescue inactive.
Cn1c(=O)c2[nH]c(CCCCc3nc4ccccc4[nH]3)nc2n(C)c1=O was read as CAL PDZ FP-1 inactive, S100A4 inh HTS inactive, ERAP1 HTS inh inactive, SIRT5 inh inactive and DENV2 CPE rescue 47.
Cc1noc(C)c1NC(=O)N(C)C[C@@H]1Oc2ccc(NC(=O)NC(C)C)cc2CC(=O)N([C@@H](C)CO)C[C@@H]1C was read as S100A4 inh HTS inactive, ERAP1 HTS inh inactive, SIRT5 inh inactive and DENV2 CPE rescue inactive.
Screening Cc1ccc(-c2cnc3c(c2)C(=O)N([C@H](C)CO)C[C@@H](C)[C@@H](CN(C)S(C)(=O)=O)O3)cc1 returned S100A4 inh HTS inactive, ERAP1 HTS inh inactive, SIRT5 inh inactive and DENV2 CPE rescue inactive.
For COc1ccc(NC(=O)Nc2cccc3c2O[C@@H](CN(C)C(=O)NC(C)C)[C@@H](C)CN([C@@H](C)CO)C3=O)cc1 the results were S100A4 inh HTS inactive, ERAP1 HTS inh inactive, SIRT5 inh inactive and DENV2 CPE rescue 38.
Screening CCOC(=O)CN1C(=O)c2ccccc2C1=O returned CAL PDZ FP-1 inactive and CAL PDZ FP-2 51.
`CC1CN(C(=O)/C(C#N)=C2\N=C(NC(=O)c3ccccc3Cl)c3ccccc32)CC(C)O1` (centres undefined) gave S100A4 inh HTS inactive, ERAP1 HTS inh inactive, SIRT5 inh 21.0 and DENV2 CPE rescue inactive.
Cc1nc(CN(C)Cc2nc(Cc3cccc(F)c3)no2)cs1 was read as CAL PDZ FP-1 inactive, S100A4 inh HTS inactive, CAL PDZ FP-2 inactive, ERAP1 HTS inh inactive, SIRT5 inh 26 and DENV2 CPE rescue inactive.
`C[C@@H]1CN([C@@H](C)CO)C(=O)c2cc(/C=C/c3ccccc3)cnc2O[C@H]1CN(C)Cc1ccncc1` gave S100A4 inh HTS inactive, ERAP1 HTS inh inactive, SIRT5 inh inactive and DENV2 CPE rescue inactive.
